Here are results for 25 compounds from ChEMBL document CHEMBL5625181, “Exploring the 1,3-benzoxazine chemotype for cannabinoid receptor 2 as a promising anti-cancer therapeutic” (Eur J Med Chem, 2023).

Test [1] has as its target T1, Cannabinoid receptor 2 (Homo sapiens, UniProt P34972). The test is described as follows: Displacement of [3H]CP55,940 from human CB2 receptor expressed in CHO cells membrane assessed as residual activity at 0.1 uM by scintillation counting analysis relative to control. In kind it is cell membranes. In a few lines: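 Membranes (2.5 µg) from CHO cells stably expressing human CB2, in 50 mM Tris-HCl, 5 mM MgCl2, 1 mM CaCl2, 2 mg/mL BSA, pH 7.4. Incubated 30 min at 37 °C with 0.8 nM [3H]CP55,940 and 0.1 µM compound (final). Nonspecific binding with 1 µM unlabelled CP55,940. Filtered on PEI-soaked GF/B filters, scintillation counted. Quintuplicate, ≥3 experiments.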
(In general: Displacement assays read how much labelled ligand stays bound in the presence of the test substance.)

Test [2] has as its target T1, Cannabinoid receptor 2. The test can be described thus: Agonist activity at human recombinant Cannabinoid receptor 2 by GTPgammaS binding assay. The following applies: for EC50: read-out: pEC50 (converted). The format is functional. The gist of the method: (§1)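 [35S]GTPγS filtration assay. Membranes (5 µg CB2 or 10 µg/well CB1), permeabilized with equal mass of saponin, preincubated 20 min at room temperature with compound (0-100 μM) in 20 mM HEPES, 100 mM NaCl, 10 mM MgCl2, 10 µM GDP, pH 7.4. Then 0.3 nM [35S]GTPγS for 30 min at 37 °C. Quintuplicate, ≥3 experiments. pEC50 from non-linear fit.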

For test [3], the target named is Cannabinoid receptor 1 (Homo sapiens, UniProt P21554). The test can be described thus: Agonist activity at human recombinant Cannabinoid receptor 1 by GTPgammaS binding assay. In kind it is functional. The conditions noted are these: read-out: pEC50 (converted). In a few lines: as §1
Chain of Cannabinoid receptor 1 (P21554 whole entry): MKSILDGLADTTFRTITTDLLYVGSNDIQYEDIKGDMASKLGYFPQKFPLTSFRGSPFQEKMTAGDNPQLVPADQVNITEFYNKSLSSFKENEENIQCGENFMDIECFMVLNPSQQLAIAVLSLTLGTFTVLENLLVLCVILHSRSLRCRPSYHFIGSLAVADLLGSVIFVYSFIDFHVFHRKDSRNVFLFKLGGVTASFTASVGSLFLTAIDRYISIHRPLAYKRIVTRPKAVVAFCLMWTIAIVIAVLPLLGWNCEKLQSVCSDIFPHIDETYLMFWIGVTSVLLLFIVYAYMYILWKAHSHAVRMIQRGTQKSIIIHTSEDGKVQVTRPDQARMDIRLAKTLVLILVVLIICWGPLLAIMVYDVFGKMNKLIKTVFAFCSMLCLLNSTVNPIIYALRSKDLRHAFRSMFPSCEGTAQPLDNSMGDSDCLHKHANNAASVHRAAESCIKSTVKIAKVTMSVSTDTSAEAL
For orientation: GTPγS resists hydrolysis and so accumulates on activated G proteins.

Test [4] deals with BT-549. The test is described as follows: Inhibition of colony formation in human BT-549 cells assessed as decrease in number of colonies at 0.1 uM incubated for 14 days by inverted phase contrast microscope relative to control. In kind it is functional, cell-based. The conditions noted are these: time 14.0 day. The gist of the method:
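BT549 seeded at 1 x 10^3 cells/well and grown at 37 °C for at least 14 days with vehicle or compound. Colonies fixed and stained with 6% glutaraldehyde/0.5% crystal violet for 30 min, then counted by inverted phase-contrast microscopy (10x). Expressed as % of vehicle. Three independent experiments, each at least in triplicate.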

Test [5] addresses T1, Cannabinoid receptor 2. The test is described as follows: Agonist activity at human recombinant Cannabinoid receptor 2 assessed as stimulation of GTPgammaS binding at 1 uM by GTPgammaS binding assay relative to control. The format is functional. The gist of the method:
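CB2 membranes (ChemiSCREEN) at 5 µg, permeabilised with an equal mass of saponin. Pre-incubated with ligand for 20 min at RT in 20 mM HEPES, 100 mM NaCl, 10 mM MgCl2, pH 7.4, with 10 µM GDP. Then 0.3 nM [35S]GTPγS for 30 min at 37 °C. Stopped with ice-cold phosphate buffer, filtered on PEI-soaked GF/B, scintillation counted. Quintuplicates, ≥3 experiments.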

Test [6] deals with BT-549. The test is described as follows: Antiproliferative activity against human BT-549 cells transfected with CNR2 siRNA assessed as inhibition of cell proliferation at 0.1 uM incubated after 24 hrs by MTT assay. In kind it is functional, cell-based. The gist of the method:
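BT549 transfected with 50 nM CNR2 siRNA or scramble oligo (Lipofectamine RNAiMAX). After 24 h, treated for a further 24 h. Viability by MTT: 1 mg/mL final for 3 h at 37 °C, formazan dissolved in DMSO, absorbance read at 590 nm.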
(Tetrazolium dyes change colour on reduction, which living cells bring about.)

The test system of test [7] is BT-549. The test can be described thus: Antiproliferative activity against human BT-549 cells assessed as decrease in cell proliferation at 0.1 uM by MTT assay. In kind it is functional, cell-based. In a few lines: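 BT549 in RPMI-1640 with 10% FBS and insulin, seeded at 1.5 x 10^4/well overnight. Sub-confluent cells treated at 37 °C. MTT added at 1 mg/mL final for 3 h at 37 °C in the dark, formazan dissolved in DMSO, absorbance read at 590 nm. Expressed as % of vehicle.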

Active and inactive are the calls of the source. No cut-off for these calls is given here.

T1 sequence (P34972 whole entry): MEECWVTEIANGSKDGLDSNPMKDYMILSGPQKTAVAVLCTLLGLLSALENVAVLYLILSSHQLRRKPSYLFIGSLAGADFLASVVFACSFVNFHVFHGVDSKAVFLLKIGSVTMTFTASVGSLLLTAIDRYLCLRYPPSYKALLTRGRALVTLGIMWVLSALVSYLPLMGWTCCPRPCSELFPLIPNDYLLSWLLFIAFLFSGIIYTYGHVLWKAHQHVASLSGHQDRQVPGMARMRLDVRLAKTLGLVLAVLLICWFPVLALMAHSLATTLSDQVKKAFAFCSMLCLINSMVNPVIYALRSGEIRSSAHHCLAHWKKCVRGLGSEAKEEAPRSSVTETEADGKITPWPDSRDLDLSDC

Take `CC1(C)NC(=O)c2ccc(OS(=O)(=O)c3cccc4ccccc34)cc2O1`: the Activity in test [1] is less than 80%.
For the compound `COc1cccc(S(=O)(=O)Oc2ccc3c(c2)OC2(CCCCC2)N(Cc2ccccc2)C3=O)c1`, the Activity in test [1] was less than 80%. The EC50 is 417 nM in test [2] and more than 10000 nM in test [3].
The like results for `Cn1ccc(S(=O)(=O)Oc2ccc3c(c2)OC2(CCCCC2)N(Cc2ccc(C#N)cc2)C3=O)n1` were, in that order, less than 80%, 372 nM and more than 10000 nM.
For the compound `COc1cccc(S(=O)(=O)Oc2ccc3c(c2)OC2(CCCCC2)N(Cc2ccc(C(C)C)cc2)C3=O)c1`, in test [1], the Activity was less than 80%.
On to `CC(C)(C)C(=O)COc1ccc2c(c1)OC(C)(C)N(Cc1ccccc1)C2=O`, for which the Activity in test [1] is less than 80%. Besides, the pEC50 result in test [2] is “inactive”.
Consider `COc1cccc(COc2ccc3c(c2)OC(C)(C)N(Cc2ccc(F)cc2)C3=O)c1`, for which the Activity in test [1] was less than 80%. Also, the pEC50 result in test [2] was “inactive”.
As for `CCCn1c(C)c(C(=O)c2cccc3ccccc23)c2ccccc21`, the inhibition entry in test [4] is “Active”. For the same compound, the Activity in test [5] came out at 233%. In addition, in test [6], the outcome was inactive. For the same compound, the outcome in test [7] was Active.
Turning to `COc1cccc(S(=O)(=O)Oc2ccc3c(c2)OC2(CCCCC2)N(CCCCC#N)C3=O)c1`, the Activity in test [1] is less than 80%. Moreover, the results for the EC50 in test [2] and in test [3] were 776 nM and more than 10000 nM, respectively.
Regarding `N#Cc1ccc(S(=O)(=O)Oc2ccc3c(c2)OC2(CCCCC2)N(Cc2ccccc2)C3=O)cc1`, the Activity in test [1] is less than 80%. Moreover, the EC50 was 288 nM in test [2] and more than 10000 nM in test [3].
In the case of `O=C1c2ccc(OS(=O)(=O)c3ccc([N+](=O)[O-])cc3)cc2OC2(CCOCC2)N1Cc1ccccc1`, the Activity in test [1] was less than 80%.
Same read-out and setting: next, `O=C1c2ccc(OS(=O)(=O)c3ccc4c(c3)OCCO4)cc2OC2(CCOCC2)N1Cc1ccccc1`: less than 80%.
Regarding `CN1C(=O)c2ccc(OS(=O)(=O)c3cccc4ccccc34)cc2OC1(C)C`, the Activity in test [1] was less than 80%. The EC50 is 2950 nM in test [2] and 7240 nM in test [3].
For `O=C1c2ccc(OS(=O)(=O)Cc3ccccc3)cc2OC2(CCCCC2)N1Cc1ccccc1`, in that order: less than 80%, 759 nM and more than 10000 nM.
As for `COc1cccc(COc2ccc3c(c2)OC(C)(C)N(Cc2ccc(C(C)C)cc2)C3=O)c1`, in test [1], the Activity was less than 80%. Also, the pEC50 result in test [2] was “inactive”.
For `N#Cc1cccc(S(=O)(=O)Oc2ccc3c(c2)OC2(CCCCC2)N(Cc2ccccc2)C3=O)c1`, in test [1], the Activity is less than 80%. Besides, the EC50 in test [2] was 355 nM; in test [3], more than 10000 nM.
Regarding `Cn1cnc(S(=O)(=O)Oc2ccc3c(c2)OC2(CCCCC2)N(Cc2ccccc2)C3=O)c1`, in test [1], the Activity was less than 80%. The EC50 in test [2] was 1000 nM; in test [3] it was more than 10000 nM.
For the compound `O=C1c2ccc(OS(=O)(=O)c3ccc(-c4ccc(Cl)cc4)cc3)cc2OC2(CCCCC2)N1Cc1ccccc1`, in test [1], the Activity is less than 80%.
`Cc1ccc(S(=O)(=O)Oc2ccc3c(c2)OC(C)(C)N(Cc2ccc(F)cc2)C3=O)cc1`: the Activity in test [1] was less than 80%. Further, the results for the EC50 in test [2] and in test [3] were 195 nM and more than 10000 nM, respectively.
Take `COc1ccc(S(=O)(=O)Oc2ccc3c(c2)OC2(CCCCC2)N(Cc2ccccc2)C3=O)cc1`: the Activity in test [1] is less than 80%. Moreover, the figures for the EC50 in test [2] and in test [3] were 1480 nM and more than 10000 nM, respectively.
Turning to `CN1C(=O)c2ccc(OS(=O)(=O)c3ccc(Oc4ccccc4)cc3)cc2OC1(C)C`, in test [1], the Activity is less than 80%.
Same read-out and setting: next, `CN(C)C(=O)CN1C(=O)c2ccc(OS(=O)(=O)c3ccc(Br)cc3)cc2OC1(C)C`: less than 80%.
As to `O=C1NC2(CCCCC2)Oc2cc(OS(=O)(=O)c3ccccc3[N+](=O)[O-])ccc21`, the Activity in test [1] is less than 80%. The EC50 in test [2] is 2140 nM; in test [3] it was more than 10000 nM.
With `CC1(C)Oc2cc(OCc3ccc(OC(F)(F)F)cc3)ccc2C(=O)N1Cc1ccc(F)cc1`, the Activity in test [1] is less than 80%. Also, in test [2], the pEC50 result is “inactive”.
For `N#Cc1ccc(CN2C(=O)c3ccc(OCc4ccc(OC(F)(F)F)cc4)cc3OC23CCCCC3)cc1`, in that order: less than 80% and “inactive”.
Consider `O=C1c2ccc(OS(=O)(=O)c3cccc([N+](=O)[O-])c3)cc2OC2(CCOCC2)N1Cc1ccccc1`, for which the Activity in test [1] is less than 80%. The EC50 in test [2] was 204 nM; in test [3], more than 10000 nM.
